# Laboratory results: PubChem BioAssay
# The list shows a part of the results. A number with no mark means an inactive call. Calls of active or inactive are those of the source.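 Rule for the calls, unless noted: active = mean of duplicate thallium-flux fluorescence ratios in parental host cells more than 5 SD below the buffer control mean (cut at about 0.38 in these data); inactive = the rest.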
# Assays:
# [1] = molecular target: Potassium voltage-gated channel subfamily KQT member 1 (Homo sapiens) (UniProt P51787); test: blockers of human KCNQ1 channel – cell-based, Tl flux, duplicate, confirmation (AID 588353;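 active = primary screen active, with duplicate mean exceeding buffer control mean plus 3 SD of buffer wells, cut at about 28% in these data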;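 note: 0% = buffer control ratio and 100% = XE991 inhibitor control ratio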); settings: KCNQ1 cell line, FluxOR thallium flux fluorescence, at 10 µM, hits give high values
# Chain of Potassium voltage-gated channel subfamily KQT member 1 (Homo sapiens) (P51787 whole entry, looked up): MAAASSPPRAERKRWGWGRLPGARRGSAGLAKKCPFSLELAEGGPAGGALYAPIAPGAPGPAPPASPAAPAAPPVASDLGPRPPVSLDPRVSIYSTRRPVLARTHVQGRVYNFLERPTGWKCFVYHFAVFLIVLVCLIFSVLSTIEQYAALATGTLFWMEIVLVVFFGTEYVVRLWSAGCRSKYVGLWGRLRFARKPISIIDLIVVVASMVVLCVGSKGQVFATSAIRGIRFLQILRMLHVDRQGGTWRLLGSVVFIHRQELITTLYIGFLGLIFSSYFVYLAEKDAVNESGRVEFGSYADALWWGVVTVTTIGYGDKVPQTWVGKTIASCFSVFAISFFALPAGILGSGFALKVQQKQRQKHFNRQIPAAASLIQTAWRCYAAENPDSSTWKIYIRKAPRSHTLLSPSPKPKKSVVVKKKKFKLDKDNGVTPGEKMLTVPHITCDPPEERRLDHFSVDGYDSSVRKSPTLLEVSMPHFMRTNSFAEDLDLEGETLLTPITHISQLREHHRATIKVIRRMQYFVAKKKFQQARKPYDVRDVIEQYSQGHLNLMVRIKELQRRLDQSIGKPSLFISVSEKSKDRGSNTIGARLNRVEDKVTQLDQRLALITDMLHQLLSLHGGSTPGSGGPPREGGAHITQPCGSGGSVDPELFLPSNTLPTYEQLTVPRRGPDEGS
# Procedure, shortened: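 Test system: CHO cells stably expressing KCNQ1 potassium channel / Evaluation: percent inhibition of fluorescence change ratio, scaled buffer to XE991 / Technique: FluxOR thallium flux fluorescence, 10 s baseline plus 110 s / Schedule: 90 min dye load, 20 min dark compound exposure, room temperature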
# [2] = nonspecific activity in CHO-K1 cells without KCNQ1 – parental CHO cells, Tl flux, counter-screen for KCNQ1 inhibitor project (AID 588366); settings: parental CHO-K1, FluxOR thallium flux fluorescence ratio; at 10 µM; hits give low values; zero means no signal rise above baseline;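 note: ratio is peak minus minimum fluorescence divided by baseline fluorescence; actives read low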
# Procedure, shortened: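 Assay system – untransfected parental CHO-K1 cells · Technique – kinetic Tl+ flux fluorescence with FluxOR dye · Timing – FluxOR dye loading 90 min, compound exposure 20 min, room temperature · Replication – duplicate measurements per compound · Also added – K+/Tl+ depolarizing stimulus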
# [3] = molecular target: Potassium voltage-gated channel subfamily KQT member 1 (Homo sapiens) (UniProt P51787); test: block of human KCNQ1 potassium current – cell-based, automated electrophysiology, orthogonal assay, confirmation (AID 624120;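 active = KCNQ1 current drop exceeding 3 SD of negative control wells, seen in both duplicate runs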); settings: KCNQ1-CHO cells, automated patch clamp current; at 10 µM
# Procedure, shortened: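 System: KCNQ1-expressing CHO cells; Medium: external buffer at pH 7.4; Probe or stimulus: 2,000 ms voltage steps to +40 mV from -80 mV; Compound: 10 µM final, single dose; Technique: automated perforated-patch voltage clamp using amphotericin B; Measure: percent change in steady-state +40 mV current, post- versus pre-compound; Benchmarks: negative controls; Replication: duplicates.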
# [4] = molecular target: Potassium voltage-gated channel subfamily KQT member 2 (Rattus norvegicus) (UniProt O88943); test: block of rat KCNQ2 potassium channel – cell-based, selectivity assay for KCNQ1 inhibitor project (AID 651746;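 active = mean percent inhibition of the KCNQ2 thallium signal more than 5 SD above the buffer-only control wells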;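 for inhibition: 0% = buffer control wells and 100% = XE-991 inhibitor control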); settings: KCNQ2 cells, FluxOR thallium flux fluorescence, at 10 µM; hits give high values
# Chain of Potassium voltage-gated channel subfamily KQT member 2 (Rattus norvegicus) (O88943 whole entry, looked up): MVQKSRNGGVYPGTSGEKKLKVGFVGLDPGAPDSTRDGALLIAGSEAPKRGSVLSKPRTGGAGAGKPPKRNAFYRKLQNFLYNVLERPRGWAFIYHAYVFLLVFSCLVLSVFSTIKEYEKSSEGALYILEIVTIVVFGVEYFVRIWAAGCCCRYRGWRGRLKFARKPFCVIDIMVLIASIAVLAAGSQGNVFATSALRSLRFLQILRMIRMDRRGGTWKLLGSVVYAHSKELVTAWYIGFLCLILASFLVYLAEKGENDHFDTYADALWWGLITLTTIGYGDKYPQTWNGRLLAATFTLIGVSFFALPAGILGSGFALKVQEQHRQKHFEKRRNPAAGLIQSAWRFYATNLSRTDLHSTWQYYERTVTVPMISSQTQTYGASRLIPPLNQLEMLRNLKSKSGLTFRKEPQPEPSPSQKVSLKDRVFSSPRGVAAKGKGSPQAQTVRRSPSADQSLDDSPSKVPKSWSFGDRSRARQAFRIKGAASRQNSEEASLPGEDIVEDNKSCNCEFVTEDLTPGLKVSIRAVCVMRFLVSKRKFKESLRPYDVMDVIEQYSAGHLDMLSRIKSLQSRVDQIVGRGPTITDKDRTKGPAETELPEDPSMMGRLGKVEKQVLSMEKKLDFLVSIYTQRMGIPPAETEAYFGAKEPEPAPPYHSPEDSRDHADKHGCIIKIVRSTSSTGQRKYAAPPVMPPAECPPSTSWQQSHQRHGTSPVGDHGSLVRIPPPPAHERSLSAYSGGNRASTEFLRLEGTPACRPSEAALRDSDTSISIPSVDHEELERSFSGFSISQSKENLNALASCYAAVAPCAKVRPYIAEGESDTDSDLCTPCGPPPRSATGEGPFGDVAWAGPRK
# [5] = molecular target: Potassium voltage-gated channel subfamily E member 1 (Homo sapiens) + Potassium voltage-gated channel subfamily KQT member 1 (Homo sapiens) (UniProt P15382+P51787); test: block of human IKs channel complex – CHO-K1 cells, thallium flux, FluxOR, selectivity assay for KCNQ1 inhibitor project (AID 652147;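 active = mean percent inhibition of duplicate wells above the buffer-only control mean plus 3 SD of those controls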;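 for inhibition: 0% = buffer only wells and 100% = XE-991 inhibitor control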); settings: KCNQ1/KCNE1 cells, FluxOR thallium flux fluorescence, at 10 µM; hits give high values
# Chain of Potassium voltage-gated channel subfamily E member 1 (Homo sapiens) + Potassium voltage-gated channel subfamily KQT member 1 (Homo sapiens) (P51787 whole entry, looked up): as the sequence (P51787 whole entry, looked up) above
# Procedure, shortened: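 System: cells expressing KCNQ1/KCNE1 channels; timing: 20 min compound pre-incubation at room temperature; technique: FluxOR thallium influx fluorescence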
SMILES,inhibition [1],fluorescence ratio (Tl flux) [2],outcome [3],inhibition [4],inhibition [5],outcome [4],outcome [5]
Cc1cccc(Nc2ccccc2C(=O)NCc2ccco2)c1C,134% (active),0.394,inactive,101% (active),198% (active),,
CCc1noc(C)c1C(=O)Oc1ccc(N(C)S(=O)(=O)c2ccc(C)c(C)c2)cc1,108% (active),0.408,inactive,95.3% (active),83.5% (active),,
CCOC(=O)C1CCN(c2ncnc3c2oc2ccc(Br)cc23)CC1,150% (active),0.39,inactive,129% (active),193% (active),,
CCC(=C/c1sc2ccc3ccccc3c2[n+]1C)/C=C1\Sc2ccc3ccccc3c2N1C,57.5% (active),0.508,,59% (active),64% (active),,
Fc1ccc2[nH]c3c(N4CCSCC4)ncnc3c2c1,162% (active),0.362 (active),,,,inactive,inactive
CCCN1Cc2cccc(C(=O)NCc3ccccc3)c2C1=O,83% (active),0.478,,,80% (active),inactive,
Cc1nc2ccccc2cc1OCc1ccc(F)cc1,126% (active),0.438,inactive,99% (active),88.5% (active),,
O=C(CCN1c2ccccc2Sc2ccccc21)Nc1ccccc1,164% (active),0.384,inactive,118% (active),186% (active),,
COc1ccc(Nc2ncnc3sc(-c4ccccc4)cc23)c(OC)c1,82.5% (active),0.403,,112% (active),146% (active),,
C=CCSc1nsc(NC(=O)Nc2cccc(C(C)=O)c2)n1,100% (active),0.489,inactive,74% (active),60% (active),,
CC1CCCN(C(C(=O)Nc2ccc(C(C)C)cc2)c2ccc3c(c2)OCO3)C1 (centres undefined),132% (active),0.429,inactive,99.7% (active),164% (active),,
Cc1cc2nc3c(=O)n(Cc4ccccc4)c(=O)[nH]c3nc2cc1N,93% (active),0.332 (active),,,110% (active),inactive,
COC(=O)c1ccc(NC(=O)Nc2ccc(C)cc2)cc1,62.5% (active),0.504,,,,inactive,inactive
Cc1c(C(=O)OC(C)C)sc(NC(=O)c2cccnc2)c1C#N,74% (active),0.489,,78% (active),48.5% (active),,
Cc1cc(Br)ccc1NC(=O)c1cnc(N2CCN(c3ccccn3)CC2)c2ccccc12,89% (active),0.444,inactive,94.7% (active),124% (active),,
CCOC(=O)c1cnc(SC)nc1Sc1ccc(Cl)cc1Cl,97.5% (active),0.406,inactive,93% (active),111% (active),,
COc1ccc(C(=O)NC2CCCc3c2cnn3-c2cccc(C)c2C)c(OC)n1 (centres undefined),132% (active),0.296 (active),,127% (active),184% (active),,
S=C(NCC1CCCO1)N1CCN(c2ccc(Cl)c(Cl)c2)CC1 (centres undefined),101% (active),0.501,active,76% (active),,,inactive
CN(c1cccc(NC(=O)Nc2ccc(Cl)cc2)c1)S(C)(=O)=O,59.5% (active),0.545,,,42.5% (active),inactive,
CCSc1nsc(NC(=O)Nc2cccc(C(C)=O)c2)n1,112% (active),0.514,inactive,,,inactive,inactive
Cc1nc(N2CCN(c3ccccn3)CC2)c2c(C)c(C(=O)Nc3ccc(F)cc3)sc2n1,146% (active),0.324 (active),,141% (active),,,
N#Cc1c(/N=C/N2CCCC2)oc(-c2ccccc2)c1-c1ccccc1,70% (active),0.445,,74.3% (active),79% (active),,

SMILES,inhibition [1],fluorescence ratio (Tl flux) [2],outcome [3],inhibition [4],inhibition [5],outcome [4],outcome [5]
CCOc1ccc(CN2CCN(Cc3c[nH]c4ccccc34)CC2)cc1,"0% [the number is a placeholder, only the call stands]",0.441,,,40% (active),inactive,
O=C(Nc1ccc(F)cc1)c1cccnc1N1CCOCC1,44% (active),0.517,,,53.5% (active),inactive,
Cc1cccc(CSc2ccc(-c3cccs3)nn2)c1,78% (active),0.42,,114% (active),112% (active),,
Cc1cc(C)cc(N(CC(=O)N2CC=C(c3ccccc3)CC2)S(=O)(=O)c2c(C)noc2C)c1,78% (active),0.363 (active),,111% (active),84% (active),,
O=C(Nc1nnc(S(=O)(=O)N2CCCCCC2)s1)c1cccc(Br)c1,57% (active),0.485,,,,inactive,inactive
c1ccc2c(c1)C(=NC1CCCCC1)NC2=NC1CCCCC1,48% (active),0.526,,,,inactive,inactive
FC(F)Oc1ccc(NC(=S)NCc2ccco2)cc1Cl,56.5% (active),0.494,,,38% (active),inactive,
COc1cccc(-c2cnc(OC(C)(C)C)nc2OC(C)(C)C)c1,75% (active),0.462,,61% (active),94.5% (active),,
COc1ccc(S(=O)(=O)/N=C2\C=C(NS(=O)(=O)c3ccccc3)C(=O)c3ccccc32)cc1,31.5% (active),0.44,,,,inactive,inactive
Cc1oc2c(F)c(F)c(F)c(F)c2c1S(=O)(=O)Nc1cccc(C(F)(F)F)c1,"0% [the number is a placeholder, only the call stands]",0.531,,,,inactive,inactive
O=C1CCc2cc(S(=O)(=O)N3CCC(C(=O)NCc4ccccc4Cl)CC3)ccc2N1,"0% [the number is a placeholder, only the call stands]",0.447,,,,inactive,inactive
Cc1cccc(-n2cc(CN3CCN(C(=O)c4ncn[nH]4)CC3)c(-c3cccc(F)c3)n2)c1,45.5% (active),0.435,,,,inactive,inactive
CSc1nccc(NC(=O)c2ccc(C(C)(C)C)cc2)n1,153% (active),0.366 (active),,105% (active),144% (active),,
CCOC(=O)c1c(NC(=O)C(C)Sc2c[nH]c3ccccc23)sc2c1CCC2 (centres undefined),124% (active),0.415,,105% (active),155% (active),,
CS(=O)(=O)N(CC(=O)Nc1ccc(Cl)c(Cl)c1)C1CCCCC1,56.5% (active),0.476,,63.3% (active),,,inactive
Cc1cccc(NC(=S)Nc2ccc(Cl)c(Cl)c2)c1,49% (active),0.565,,,,inactive,inactive
Cc1ccc(-c2noc(CC(c3ccccc3)c3ccccc3)n2)cc1,65.5% (active),0.45,,77% (active),116% (active),,
CCCC(=O)N1CCN(c2nnc(-c3ccc(C)cc3)c3ccccc23)CC1,"0% [the number is a placeholder, only the call stands]",0.507,,75% (active),78% (active),,
O=C(Nc1ccc(Cl)cc1)Nc1ccc(Oc2cccnc2)nc1,56% (active),0.487,,,,,inactive
Oc1ccc2ccc3cccc[n+]3c2c1,,0.012 (active),,,,inactive,inactive
CNC(=O)c1ccsc1NC(=O)c1ccc(S(=O)(=O)N2CCc3ccccc32)cc1,97% (active),0.446,,115% (active),170% (active),,
CC(=O)N1CCCc2cc(S(=O)(=O)N3CCCC(C(=O)N4CCN(c5cccc(Cl)c5)CC4)C3)ccc21 (centres undefined),126% (active),0.436,,134% (active),140% (active),,

SMILES,inhibition [1],fluorescence ratio (Tl flux) [2],outcome [3],inhibition [4],inhibition [5],outcome [4],outcome [5]
O=C(NCCc1ccccc1)c1ccc2c(c1)N(Cc1ccccc1)CCS2,71.5% (active),0.426,,101% (active),72% (active),,
COc1ccc(-c2cc(C(F)(F)F)nc(S(C)(=O)=O)n2)cc1OC,27% (active),0.445,,,77.5% (active),inactive,
CCNC(=O)c1ccc(OCC(=O)Nc2ccc(F)cc2)c(OC)c1,"0% [the number is a placeholder, only the call stands]",0.446,,,51% (active),inactive,
Cc1nc(Nc2ccc3c(c2)OCCO3)c2nnn(Cc3ccccc3Cl)c2n1,83% (active),0.413,,96% (active),102% (active),,
CC(C)OC(=O)C(C#N)c1nc2ccccc2nc1N1CCN(Cc2ccccc2)CC1 (centres undefined),148% (active),0.382,,100% (active),,,inactive
Cc1nnc(SC(C(=O)Nc2cc(Cl)cc(Cl)c2)c2ccccc2)[nH]c1=O (centres undefined),43% (active),0.471,,,,,inactive
COc1cc(NC(=O)c2ccccc2NS(=O)(=O)c2ccc(Cl)s2)cc(OC)c1,102% (active),0.419,,,,inactive,inactive
O=C(Nc1ccc2ccccc2c1)Nc1ccc2snnc2c1,41.5% (active),0.539,,,,inactive,inactive
S=C(Nc1cccc(Cl)c1)Nc1ccc2c(c1)OCCO2,81% (active),0.444,,,47% (active),inactive,
O=C(NCC(F)(F)F)Nc1nnc(C(F)(F)F)s1,26% (active),0.557,,,,inactive,inactive
Cc1ccccc1C(=O)OC1OC(=O)C(Cl)=C1Nc1ccccc1 (centres undefined),79% (active),0.434,,,65% (active),,
Cc1ccccc1OCC(=O)Nc1ccc(N2CCN(C(=O)C(C)C)CC2)c(Cl)c1,57.5% (active),0.503,,,51% (active),,
CC1CCC2(CC1)NC(=O)N(CC(=O)c1cccn1C)C2=O (centres undefined),31% (active),0.503,,,,inactive,inactive
O=C(NC(=S)Nc1ccccc1C(=O)O)c1ccc(-c2ccc(Br)cc2)o1,56% (active),0.46,,,78% (active),inactive,
Fc1cc(Br)ccc1NC(=S)Nc1cccnc1,33% (active),0.539,,,,inactive,inactive
Cc1nn(C)cc1N1C(=O)c2cccc3c(N)ccc(c23)C1=O,,0.006 (active),,,,inactive,inactive
CCc1cc(C(c2ccccc2OC)N2CCOCC2)c(NC(=O)c2ccccc2)s1 (centres undefined),102% (active),0.335 (active),,,132% (active),,
CC(C(=O)NCC1CCCCC1)N(C)Cc1cccc(Cl)c1 (centres undefined),62% (active),0.435,,76% (active),84% (active),,
Cc1ccc(N2CCN(S(=O)(=O)c3ccc(F)cc3)CC2)c(C)c1,79% (active),0.406,,94% (active),69.5% (active),,
Cn1nc(-c2ccc(Cl)cc2)c2cc(C(=O)NCc3ccco3)sc21,70.5% (active),0.454,,103% (active),,,inactive
